Measurements as given in ChEMBL document CHEMBL4513216, “Probing the Open Global Health Chemical Diversity Library for Multistage-Active Starting Points for Next-Generation Antimalarials” (ACS Infect Dis, 2020).

Test: Toxicity liver stage against HepG2, at 10uM
Format: cell-based
Set-up: test concentration 10 uM, cell line HepG2-A16-CD81EGFP
Conditions: human, HepG2-A16-CD81EGFP cells; read-out: INHIBITION
In short: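 Uninfected HepG2-A16-CD81EGFP cells, 3 × 10^3 per well, 1536-well, plated on prespotted compound at 10 μM final, parasite-free screening media added to match infected plates; puromycin 10 μM positive, DMSO 0.5% negative; run in parallel with 48 h PbLuc assay at 37 °C, 5% CO2; viability by CellTiter-Glo luminescence, normalized to controls.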

Row | Compound | cytotoxicity at 10 µM [%]
1 | O=C(c1cn(CC(=O)N2CCCCC2)c2ccccc12)C1CC1 | 9.14
2 | FC(F)(F)c1ccc(-c2c[nH]c([C@@H]3COCCN3)n2)cc1 | 1.05
3 | CC(=O)N1CCN(C(=O)Cc2cnc(-c3c(Cl)cccc3Cl)s2)CC1 | 7.27
4 | CC(C)NC(=O)c1csc(NC2CC2)n1 | -2.72
5 | CN1CCN(C(=O)c2cc3sccc3n2Cc2ccc(Cl)cc2)CC1 | 1.05
6 | CC1CC(=O)c2cc(C(=O)N3CCOCC3)c(=O)[nH]c2C1 (stereo unspecified) | -3.06
7 | COc1c[nH]c(C(=O)N2CCN(c3ccc(Cl)cc3)CC2)cc1=O | 4.42
8 | CC(=O)Nc1cnc(-n2ccnc2)nc1 | -1.25
9 | O=C(NCCC(O)c1ccoc1)Nc1cccs1 (stereo unspecified) | -2.55
10 | O=C1[C@H]2CN(S(=O)(=O)c3cccs3)C[C@H]2CN1CC1CC1 | 2
11 | O=C(NC1CC1)N1Cc2[nH]nc(COCC3CC3)c2C1 | 13.6
12 | Fc1cccnc1N1CCC2(CNCCC2(F)F)C1 (stereo unspecified) | -7.15
13 | O=S(=O)(C1CC1)N1CCc2ncc(Cn3cncn3)n2CC1 | 3.62
14 | CN1C(=O)C2(CCN(C(=O)c3cccnc3)CC2)c2cccc(F)c21 | -1.06
15 | COc1ncnc2c1CCN(c1cccc(F)c1)CC2 | 10.7
16 | COCCO[C@H]1CCN(c2ccc(C)nn2)[C@H]1Cc1cnn(C)c1 | 2.5
17 | COCCN1C[C@@H](C)[C@@]2(COCCN(C(=O)c3ccoc3)C2)C1 | 7.4
18 | CN(C)C(=O)C1OC2(CCN(C(=O)N(C)C)CC2)c2ccccc21 (stereo unspecified) | 8.04
19 | COc1cc(Cl)c(C)cc1-n1nnc(C(=O)O)c1-c1ccncc1 | 4.74
20 | O=C(COCC(=O)N1CCCCCC1)NCc1cccc(Br)c1 | 1.47
21 | CCOc1cc(C(=O)n2cc(C)cn2)cc(OCC)c1OCC | 8.29
22 | c1cnc(CC2COCCN(C3CCCCC3)C2)cn1 (stereo unspecified) | 0.514
23 | C=C(C)Cn1nc(C)c(CN2CCN(C3CCCCC3)C(=O)C2)c1C | 4.59

Row | Compound | cytotoxicity at 10 µM [%]
24 | Cc1nc(-c2c(C)noc2C)cc(C2CCN(CC(=O)N(C)C)CC2)n1 | 5.84
25 | O=C(c1cncs1)N1CCOCC(Cc2ccccn2)C1 (stereo unspecified) | 0.105
26 | COC(=O)c1ncccc1N1CCN(C(=O)CN2CCOCC2)CC1 | 16.7
27 | O=C(C(c1ccccc1)S(=O)(=O)c1ccccn1)N1CCCC1 (stereo unspecified) | 7.27
28 | COc1nc(N2CCNCC2)ncc1Br | 5.2
29 | CCc1noc(CSc2n[nH]c(-c3ccccn3)n2)n1 | 5.49
30 | O=S(=O)(Cc1nc(C2CC2)no1)c1cc(F)ccc1F | 7.81
31 | CCS(=O)(=O)CCN1CCN(C2CCC(C(C)C)CC2)CC1 (stereo unspecified) | 7.76
32 | O=C1CC2(CCSC2)C(=O)N1Cc1coc(-c2ccccc2)n1 (stereo unspecified) | 5.57
33 | NC(=O)c1ccc(NC(=O)c2ccncc2Cl)cn1 | 8.29
34 | Cc1noc(C)c1CNC(=O)Nc1ccc(N2CCOC2=O)cc1 | -2.93
35 | COc1ccccc1CC1CCN(C(=O)CCc2ccccn2)CC1 | -3.2
36 | CCOC(=O)c1nnc2ccccc2c1N1CCN(C(C)C)CC1 | -1.54
37 | Cn1cc(C2CCCN2C(=O)Cc2coc(-c3ccccc3)n2)cn1 (stereo unspecified) | 4.14
38 | CC(=O)N(Cc1ncc(C)o1)C1CCN(Cc2cnc(C)s2)C1 (stereo unspecified) | 5.42
39 | Clc1cnccc1N1CCCC2(CCCOC2)C1 (stereo unspecified) | -2.35
40 | Cc1ccc(C(=O)NC2CCN(Cc3nc(C(C)C)no3)CC2)s1 | 3.82
41 | CCN(CC1CCOC1)C(=O)c1ccc(N(C)C)cc1F (stereo unspecified) | 3.54
42 | Cc1ccc(CNC(=O)NC(C)CN2CCOCC2)s1 (stereo unspecified) | -14.1
43 | Cc1cnn(CC2CCCN2C(=O)Cc2c(C)noc2Cl)c1 (stereo unspecified) | 0.471
44 | CCC(C)NC(=O)NCCC(=O)N1CCN(c2ccccn2)CC1 (stereo unspecified) | 4.22
45 | COc1ccccc1S(=O)(=O)CCOC(C)C | 6.24
46 | CCN(Cc1ccoc1)C(=O)c1cc(S(N)(=O)=O)c(C)o1 | -2.98

Row | Compound | cytotoxicity at 10 µM [%]
47 | CCOC(C(=O)N1CCn2c(nnc2C(C)C)C1)c1ccccc1 (stereo unspecified) | 3.84
48 | O=C(NCCNc1ccccn1)NCC1CCS(=O)(=O)C1 (stereo unspecified) | 1.48
49 | COCCN(C)S(=O)(=O)c1cc(C)cc(F)c1 | 3.49
50 | COCCC1(CNC(=O)NCC2CCCS2)CCCC1 (stereo unspecified) | 0.96
51 | O=C(Nc1cccnc1)NC(CCCO)c1ccccc1 (stereo unspecified) | -4.4
52 | O=C1CCCc2[nH]c(=O)c(C(=O)N3CCc4ccccc4C3)cc21 | 14.6
53 | Cc1cccc(NS(=O)(=O)c2cc(C(=O)O)oc2C)c1 | -9.15
54 | Cc1ccc(S(=O)(=O)NCCNC(=O)c2ccoc2)cc1F | -5.69
55 | CCOC(=O)c1c(NC(=O)CN2CCN(C(C)=O)CC2)sc2c1CCC2 | -5.33
56 | CO[C@H]1CC[C@H]2[C@H]1OCCN2C(=O)CCOc1ccccc1 | -95
57 | CS(=O)(=O)NC[C@]12COC[C@H]1CN(C(=O)CC1CCCC1)C2 | -101
58 | O=C(c1cscn1)N1CCC[C@]2(C[C@H](OCC3CC3)CO2)C1 | -2.86
59 | COc1ccccc1CN1CCC2(CC1)CC(Oc1ccccn1)CO2 (stereo unspecified) | -1.96
60 | Cc1cccc(CNC2CC(=O)N(Cc3cccc(F)c3)C2)c1 (stereo unspecified) | 1.22
61 | COc1cccc2c1OCC(NCCCOc1cccnc1)C2 (stereo unspecified) | 1.52
62 | COc1ccc(Cc2nc3c([nH]2)CC(C)(C)CNC3=O)cc1OC | -3.04
63 | COCCN(C)C(C(=O)O)c1ccc(F)c(C)c1 (stereo unspecified) | 1.87
64 | O=C(C1CC12CCC2)N1CCC(n2cc(-c3ccsc3)nn2)CC1 (stereo unspecified) | 5.85
65 | Cc1cc(C)n(CCCN(C)Cc2cn[nH]c2-c2ccc(F)cc2)n1 | 2.09
66 | Cc1nc(CN2CCCC23CCN(c2nc4ccccc4s2)CC3)co1 | -1.99
67 | COc1cccc2c1OCCCN(Cc1ccc(C(N)=O)c(=O)[nH]1)C2 | 4.82
68 | Cc1ccc(-c2nc(CC3CCN(C)CC3)no2)cc1N1CCNC1=O | -11.8
69 | COCC(=O)N1CCC2(CC1)CC(=O)N(Cc1ccc(Cl)cc1)C2 | 0.96

Row | Compound | cytotoxicity at 10 µM [%]
70 | CC(C)n1ccnc1C1CCCN(c2ncccc2C(N)=O)C1 (stereo unspecified) | -9.53
71 | N#Cc1cccc(NC2CC(=O)N(Cc3ccccc3Cl)C2)n1 (stereo unspecified) | 4.37
72 | CCOCCC(=O)NCC1CCCO1 (stereo unspecified) | 6.56
73 | CC(C)[C@H]1CN(C(=O)CO)C[C@@H]1N(C)C | 7.1
74 | COCCN(C)CCN1CC2(CCN(C3CCNCC3)CC2)OC1=O | 1.64
75 | O=C(c1cccnc1N1CCN(Cc2ccoc2)CC1)N1CCCCC1 | -3.68
76 | CCc1nc(CN(C)C2CCCN(c3cccnn3)C2)no1 (stereo unspecified) | -5.87
77 | Cc1noc(NC(=O)CCNC(=O)c2ccc(Br)cc2)n1 | 0.449
78 | Cc1ccc(F)c(NS(=O)(=O)c2cc3c(c(C(=O)O)c2)OCCO3)c1 | -5.32
79 | CCOc1cc(C(=O)N2CCCC(c3noc(C(C)C)n3)C2)ccn1 (stereo unspecified) | -6.73
80 | CCNc1cc2c(nn1)CCN(C(=O)c1c(C)noc1C)C2 | -5.76
81 | CC(=O)N(Cc1ncc(C(C)C)o1)C1CCN(Cc2cc(C)no2)C1 (stereo unspecified) | -5.89
82 | CC(=O)c1cccc(NC(=O)Cn2nc(-c3cccs3)oc2=O)c1 | 4.78
83 | O=C(CCCOc1ccccc1)N1CCCC(n2cncn2)C1 (stereo unspecified) | -8.57
84 | COc1cccc(-n2nnc(C(=O)N3CCOC(C)C3)c2C)c1 (stereo unspecified) | -9.95
85 | Cc1nn(C)c(C)c1C(=O)NCc1ccnc(OCC(F)(F)F)c1 | -10.7
86 | N#Cc1cccnc1N1CCCN(C(=O)CCn2cncn2)CC1 | 0.111
87 | CC1CN(C(=O)NCCNc2cnccn2)CCO1 (stereo unspecified) | 5.31
88 | Cc1nc(C)n(C2CCCN(C(=O)CCCOc3ccccc3)C2)n1 (stereo unspecified) | -12.7
89 | COCc1nc(C(=O)NS(=O)(=O)c2ccc(C)cc2C)cs1 | -4.35
90 | N#CC1(C(=O)N2CCN(c3nccs3)CC2)CCCCC1 | -8.24
91 | CSCc1cccc(C(=O)N2CCN(CC(C)O)CC2)c1 (stereo unspecified) | -5.31
92 | CN(CC(=O)N1CCCN(Cc2cscn2)CC1)c1cnccn1 | -7.81

Row | Compound | cytotoxicity at 10 µM [%]
93 | CC(C)(C)Nc1c(C2CCCN(C(=O)C3CC3)C2)nc2ccccn12 (stereo unspecified) | 8.07
94 | O=C(C1CC1)N1CCC2(CCCN2Cc2ccc(F)cc2)CC1 | 3.35
95 | CN(C)C[C@H]1OC[C@@H]2CCN(C(=O)Cc3cccs3)C[C@@H]21 | 7.13
96 | Brc1cc(CNCc2nnc3n2CCC3)cs1 | -6.22
97 | COc1cc(N2CCC3(CCCN3Cc3cnn(C)c3)CC2)ncn1 | 6.5
98 | CC(C)CN1CC[C@@H]2[C@@H]1CCN2S(=O)(=O)c1cn(C)cn1 | 7.86
99 | Fc1cccnc1O[C@@H]1CN(Cc2ccccn2)[C@@H]2CCCO[C@@H]21 | 1.71
100 | Cc1ncnc2c1CCN(C(=O)Cc1ccccn1)CC2 | 8.12
101 | CCN1C[C@H]2C3(CCN(S(=O)(=O)CC)CC3)CC[C@@]2(C(=O)N(C)C)C1 | 2.84
102 | COc1nn(C)c2c1CCCN(C(=O)c1ccc3ccccc3n1)C2 | 13.7
103 | CN1CCC2(CC1)C(=O)N(CC1CC1)c1ccccc12 | 3.21
104 | CNC(=O)CN1CCO[C@H]2CN(CC3CCOCC3)C[C@H]21 | 12.5
105 | O=C(C1CCOCC1)N1CCO[C@H]2[C@H](OCc3ccncc3)CC[C@@H]21 | -2.53
106 | CN(C)C(=O)[C@H]1CC[C@@H]2[C@@H](CCN2Cc2ccccn2)O1 | 3.21
107 | O=C(NC1CC1)N1CCCC2(CCCCN2)C1 (stereo unspecified) | 8.77
108 | O=c1[nH]c2cn(-c3ccccc3)c(=O)n2[nH]1 | -11.5
109 | CCc1cc(NC2CCC(N)CC2)n2nc(C)c(C)c2n1 (stereo unspecified) | -4.33
110 | O=C(CC1[C@H]2CN(c3ncccn3)C[C@@H]12)Nc1cccnc1 (stereo partly specified) | -1.55
111 | CSc1ncc(C(=O)N2C[C@@H]3CC[C@H]2CN(c2ncccn2)C3)cn1 | 1.26
